T cruzi intra: blocks T. cruzi growth inside host cells; intracellular Trypanosoma cruzi in host cells, plate reader; hit rate 4.9% among 22,000; activity score (inhibition), % at 5.01 µM; AID 651903; in the data active means activity score above about 55%; inconclusive means no clear call, values can overlap the other calls;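 further: parasites and compound incubated about four days before reading; 0% = median of neutral control wells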
YB-1 expression: YB-1 expression inhibition. U2OS, qRT-PCR YB-1 vs CDIP delta delta Cp, 16 h; hits give high values; zero = DMSO, each unit about twofold. AID 434959. delta delta Cp (YB-1 minus CDIP) (concentration not given with the values). hit rate 0.37% among 30,000;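 active means delta delta Cp rounded down to an integer at or above 3, about 3 SD of DMSO wells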;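 further: higher means less YB-1 transcript or more CDIP transcript relative to DMSO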
INS-1E rescue: preserves ATP levels in cytokine-treated INS-1E cells. INS-1E cytokine-induced death, ATP luminescence, 48 h; normalised: neutral wells 0, positive control 100. protection from cytokine-induced ATP loss, % at 10 µM. hit rate 0.1% among 20,000. AID 488910;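 active means mean replicate protection from cytokine-induced ATP loss at least 50% and at least 75% of replicates each reaching 50%; inconclusive means meets only one of the two criteria, mean or replicate share; inactive means fails both the mean and replicate share criteria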
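Assay system: INS-1E rat cells / Quantity: 8000 cells per well / Medium: RPMI without phenol red, 5% FBS / Probe or stimulus: three-cytokine cocktail (IFN-γ, TNF-α, IL-1β) / Dosing: one compound concentration, pin transfer / Timing: 48 h co-treatment, 10 min post-lysis read / Technique: CellTiter-Glo luminescence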
An asterisk follows results filed as active; ? = inconclusive; nt = not tested or not shown. This is one part of a sample in which hits are shown more often than they occur.

SMILES	T cruzi intra	YB-1 expression	INS-1E rescue
Cc1noc(C)c1S(=O)(=O)Nc1ccc2c(c1)C(=O)N([C@H](C)CO)C[C@@H](C)[C@@H](CN(C)Cc1ccc(C(=O)Nc3ccccc3N)cc1)O2	65*	-0.7	-9
Cc1ccc(S(=O)(=O)N(C)C[C@@H]2Oc3ncc(C#CCN(C)C)cc3C(=O)N([C@H](C)CO)C[C@@H]2C)cc1	23	0.06	nt
C/C(=C/CCC(CO)C1CCC2(C)C3CCC4C(C)(C)C(OC5OC(CO)C(O)C(O)C5O)CC(O)C45CC35CCC12C)COC1OC(CO)C(O)C(O)C1O (centres undefined)	nt	0.17	nt
Nc1nc(CSc2nnc3c(n2)[nH]c2ccccc23)cs1	nt	0.013	nt
Cc1nc2c(o1)N(c1ccccc1)C(N)=C(C#N)C2c1c(Cl)nn(-c2ccccc2)c1C (centres undefined)	nt	-0.43	nt
O=C1N(c2cccc(Cl)c2)C(=Nc2cccc(Cl)c2)SC12CC2	nt	0.11	nt
C[C@@H]1CN([C@H](C)CO)C(=O)Cc2cc(NS(=O)(=O)c3ccc(F)cc3)ccc2O[C@@H]1CN(C)Cc1ccccc1	62*	-0.22	-6
C[C@H]1CN([C@@H](C)CO)C(=O)Cc2cc(NC(=O)Nc3ccc(C(F)(F)F)cc3)ccc2O[C@@H]1CN(C)S(=O)(=O)c1ccccc1	-5	0.38	8
C[C@@H]1CN([C@H](C)CO)C(=O)Cc2cc(NC(=O)Nc3ccccc3)ccc2O[C@@H]1CN(C)Cc1ccc(C(=O)Nc2ccccc2N)cc1	64*	0.27	0
C[C@H](CO)N1C[C@H](C)[C@@H](CN(C)Cc2ccc(C(F)(F)F)cc2)Oc2c(NC(=O)Nc3ccc(F)cc3)cccc2C1=O	74*	0.11	-36
C[C@H]1CN([C@@H](C)CO)C(=O)c2cccc(NS(=O)(=O)c3ccccc3)c2O[C@H]1CN(C)Cc1ccc(C(=O)Nc2ccccc2N)cc1	53	0.063	-10
Cn1cnnc1S/C=C/C(=O)c1ccc(Cl)cc1	nt	0.78	nt
CCN1C(N)=C(C#N)C2(CCNCC2)c2nc(C)oc21	nt	-0.43	nt
C[C@H]1CN([C@@H](C)CO)C(=O)Cc2cc(NC(=O)Nc3cccc4ccccc34)ccc2O[C@H]1CN(C)Cc1ccc(C(=O)Nc2ccccc2N)cc1	74*	-0.32	-9
C[C@@H]1CN([C@H](C)CO)C(=O)Cc2cc(NC(=O)Nc3ccc(C(F)(F)F)cc3)ccc2O[C@H]1CN(C)S(=O)(=O)c1ccc(Cl)cc1	33	1.6	-62
COc1ccc(NC(=O)Nc2ccc3c(c2)CC(=O)N([C@H](C)CO)C[C@H](C)[C@H](CN(C)Cc2ccc(-c4ccccc4)cc2)O3)cc1	15	0.012	-36
C[C@H]1CN([C@@H](C)CO)C(=O)Cc2cc(NC(=O)Nc3cccc4ccccc34)ccc2O[C@H]1CN(C)CC1CCCCC1	62*	0.26	-47
COC(=O)CCCCCCC(=O)N/N=C/c1ccc2c(c1)Cc1ccccc1-2	26	0.44	-2
C[C@@H]1CN([C@H](C)CO)C(=O)Cc2cc(NC(=O)Cc3cn(C)c4ccccc34)ccc2O[C@@H]1CN(C)Cc1ccc(Cl)c(Cl)c1	69*	-0.045	-40
c1ccc(-c2ccc3c4ccccc4cc-3o2)cc1	nt	0.47	nt
COc1cc(/C(C)=C/C(C)O)oc(=O)c1C (centres undefined)	nt	0.3	nt
CSc1cccc(N2C(=O)C3CC=C(C)CC3C2=O)c1 (centres undefined)	nt	0.019	nt
C[C@@H]1CN([C@@H](C)CO)C(=O)c2cccc(NC(=O)c3ccncc3)c2O[C@@H]1CN(C)Cc1ccc(Cl)c(Cl)c1	68*	-0.41	-8
C[C@@H]1CN([C@H](C)CO)C(=O)c2cc(NC(=O)Nc3ccc(C(F)(F)F)cc3)ccc2O[C@@H]1CN(C)Cc1ccc(C(=O)Nc2ccccc2N)cc1	34	-0.18	-16
COc1cc2c(cc1O)C1Cc3ccc(O)c(OC)c3CN1CC2 (centres undefined)	nt	0.68	nt
SMILES	T cruzi intra	YB-1 expression	INS-1E rescue
C[C@@H]1CN([C@@H](C)CO)C(=O)Cc2cc(NS(=O)(=O)c3ccccc3)ccc2O[C@@H]1CN(C)Cc1ccc(C(F)(F)F)cc1	-7	0.18	5
CSC(=O)OCC1=C[C@H](O)[C@@H]2C(C(=O)O)=CO[C@@H](OC3OC(CO)C(O)C(O)C3O)[C@H]12 (some centres undefined)	nt	4.1*	nt
C[C@@H]1CCCCO[C@@H](CN(C)C(=O)c2ccccc2)[C@@H](C)CN([C@H](C)CO)C(=O)c2cc(NC(=O)Nc3ccc(C(F)(F)F)cc3)ccc2O1	68*	-0.27	-2
N#Cc1cccc(C#N)c1Oc1ccc(S(=O)(=O)NCc2ccco2)cc1	nt	-0.5	nt
C[C@@H]1CCCCO[C@@H](CN(C)C(=O)Nc2ccc(C(F)(F)F)cc2)[C@@H](C)CN([C@H](C)CO)C(=O)c2cc(NC(=O)c3ccccc3)ccc2O1	59*	-0.34	-10
Nc1nc(Cc2ccc(F)cc2F)no1	nt	-0.019	nt
CC(=O)N(CN1C(=O)c2ccccc2C1=O)c1ccc2ccccc2c1	nt	-0.13	nt
C[C@@H]1CN([C@@H](C)CO)C(=O)c2cccc(NC(=O)c3nc4ccccc4s3)c2O[C@@H]1CN(C)Cc1ccc(C(=O)O)cc1	-2	0.082	7
C[C@@H]1CN([C@@H](C)CO)C(=O)c2cccc(NC(=O)c3ccncc3)c2O[C@H]1CN(C)Cc1ccccc1	79*	0.032	8
Cc1c(C)c(C)c(S(=O)(=O)N=C(N)N)c(C)c1C	nt	0.14	nt
C[C@@H]1CN([C@@H](C)CO)C(=O)c2cc(NC(=O)NC3CCCCC3)ccc2O[C@@H]1CN(C)C(=O)Nc1ccc(C(F)(F)F)cc1	-15	0.23	-6
C[C@H](CO)N1C[C@H](C)[C@H](CN(C)Cc2ccc(C(F)(F)F)cc2)Oc2ccc(NS(=O)(=O)c3ccccc3)cc2C1=O	66*	0.072	-19
C[C@@H]1CCCCO[C@@H](CN(C)CC2CCCCC2)[C@@H](C)CN([C@H](C)CO)C(=O)c2cc(NC(=O)c3ccccc3)ccc2O1	23	-0.42	-9
C[C@@H]1CN([C@@H](C)CO)C(=O)c2cc(NC(=O)Nc3cccc4ccccc34)ccc2O[C@@H]1CN(C)S(=O)(=O)c1ccc(F)cc1	28	-0.012	-13

Screening results (PubChem BioAssay)
